Tests used:
DU-145 = experiment: Cytotoxicity against human DU145 cells after 48 hrs by SRB assay; format: functional, cell-based
Procedure, shortened: (§1)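 Cells grown in RPMI 1640 with 10% FBS and penicillin/streptomycin at 37 °C and 5% CO₂, trypsinized, then seeded at 5 × 10³/well. After 18 h drug-free attachment, samples in DMSO/EtOH/PBS (0.5:0.5:99) were added for 48 h continuous exposure. Cells were fixed with cold TCA (1 h, 4 °C) and stained with SRB (10 min). Tris-solubilized stain read at 490 nm. Triplicate wells, mean ± SD; GI₅₀ derived.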

SK-MEL-28 = experiment: Cytotoxicity against human SK-MEL-28 cells after 48 hrs by SRB assay; format: functional, cell-based; procedure, shortened: as §1
A549 = experiment: Cytotoxicity against human A549 cells after 48 hrs by SRB assay; format: functional, cell-based; conditions: for LC50 / TGI / GI50: Homo sapiens, A549, 48 h; for GI50: read-out: GI50; procedure, shortened: as §1
HT-29 = experiment: Cytotoxicity against human HT29 cells after 48 hrs by SRB assay; format: functional, cell-based; conditions: for GI50 / TGI / CC50: Homo sapiens, HT-29, 48 h; for CC50: read-out: LC50 (the source's name); procedure, shortened: as §1
[1] = Cytotoxicity against human IGROV cells after 48 hrs by SRB assay; format: functional; conditions: for CC50: read-out: LC50 (the source's name); procedure, shortened: as §1
[2] = Cytotoxicity against human IGROV-ET cells after 48 hrs by SRB assay; format: functional; conditions: for CC50: read-out: LC50 (the source's name); procedure, shortened: as §1
SK-BR-3 = experiment: Cytotoxicity against human SKBR3 cells after 48 hrs by SRB assay; format: functional; conditions: SK-BR-3, 48 h; procedure, shortened: as §1
PANC-1 = experiment: Cytotoxicity against human PANC1 cells after 48 hrs by SRB assay; format: functional; conditions: PANC-1, 48 h; procedure, shortened: as §1
LoVo = experiment: Cytotoxicity against human LoVo cells after 48 hrs by SRB assay; format: functional
HeLa = experiment: Cytotoxicity against human HeLa cells after 48 hrs by SRB assay; format: functional; conditions: read-out: LC50 (the source's name); procedure, shortened: as §1
[3] = Cytotoxicity against human HeLa-APL cells after 48 hrs by SRB assay; format: functional; procedure, shortened: as §1
[4] = read-out: LC50 (the source's name)

## C/C=C1\NC(=O)[C@H](Cc2ccccc2)NC(=O)[C@@H](C(C)C)NC(=O)[C@@H]([C@H](C)CC)NC(=O)[C@H](NC(=O)[C@H](NC(=O)[C@H](CCCN)NC(=O)[C@H]2CCCN2C(=O)[C@H](NC(=O)[C@@H](NC(=O)[C@@H](NC(=O)[C@H](NC(=O)CCC)C(C)C)[C@@H](C)O)C(C)C)C(C)C)[C@H](C)CC)[C@H](C)OC(=O)[C@H](C(C)C)NC1=O
DU-145
  Activity: 1.74 ×10⁻⁶ M
SK-MEL-28
  Activity: 3.48 ×10⁻⁶ M
A549
  Activity: 3.48 ×10⁻⁶ M
HT-29
  Activity: 1.74 ×10⁻⁶ M

## C/C=C1\NC(=O)[C@H](Cc2ccccc2)NC(=O)[C@@H](C(C)C)NC(=O)[C@@H]([C@H](C)CC)NC(=O)[C@H](NC(=O)[C@H](NC(=O)[C@H](CCCN)NC(=O)[C@H]2CCCN2C(=O)[C@H](NC(=O)[C@@H](NC(=O)[C@@H](NC(=O)[C@H](NC(C)=O)C(C)C)[C@@H](C)O)C(C)C)C(C)C)[C@H](C)CC)[C@H](C)OC(=O)[C@H](C(C)C)NC1=O
DU-145
  Activity: 7.11 ×10⁻⁶ M
SK-MEL-28
  Activity: 7.11 ×10⁻⁶ M
A549
  Activity: 7.11 ×10⁻⁶ M
HT-29
  Activity: 7.11 ×10⁻⁶ M

## C/C=C1\NC(=O)[C@H](Cc2ccccc2)NC(=O)[C@@H](C(C)C)NC(=O)[C@@H]([C@H](C)CC)NC(=O)[C@H](NC(=O)[C@H](NC(=O)[C@H](CCCN)NC(=O)[C@H]2CCCN2C(=O)[C@H](NC(=O)[C@@H](NC(=O)[C@@H](NC(=O)[C@H](NC(=O)CC(C)(C)C)C(C)C)[C@@H](C)O)C(C)C)C(C)C)[C@H](C)CC)[C@H](C)OC(=O)[C@H](C(C)C)NC1=O
DU-145
  Activity: 3.42 ×10⁻⁷ M
SK-MEL-28
  Activity: 3.42 ×10⁻⁶ M
A549
  Activity: 1.71 ×10⁻⁶ M
HT-29
  Activity: 3.42 ×10⁻⁷ M

## CC[C@@H](C)[C@@H](NC(=O)[C@H](CCCN)NC(=O)[C@H]1CCCN1C(=O)[C@H](NC(=O)[C@@H](NC(=O)[C@@H](NC(=O)[C@H](NC(=O)CCCC(C)C)C(C)C)[C@@H](C)O)C(C)C)C(C)C)C(=O)N[C@H]1C(=O)N[C@H]([C@H](C)CC)C(=O)N[C@H](C(C)C)C(=O)N[C@@H](Cc2ccccc2)C(=O)N[C@H]([C@H](C)O)C(=O)N[C@@H](C(C)C)C(=O)O[C@H]1C
DU-145; Homo sapiens, DU-145, 48 h, read-out: LC50 (the source's name)
  CC50: 1500 nM
[1]
  CC50: 941 nM
[2]
  CC50: 1030 nM
SK-BR-3
  TGI: 6690 nM
SK-BR-3; read-out: GI50
  GI50: 6150 nM
SK-BR-3; [4]
  CC50: 1880 nM
SK-MEL-28; Homo sapiens, SK-MEL-28, 48 h, read-out: LC50 (the source's name)
  CC50: 2540 nM
A549
  LC50: 1150 nM
PANC-1
  GI50: 4880 nM
  TGI: 4580 nM
PANC-1; [4]
  CC50: 2210 nM
HT-29
  GI50: 11800 nM
  TGI: 10400 nM
  CC50: 5370 nM
LoVo
  GI50: 3440 nM
  TGI: 4230 nM
LoVo; [4]
  CC50: 4420 nM
HeLa
  CC50: 1490 nM
[3]
  LC50 (concentration giving 50% net cell kill): 1200 nM

## C/C=C1\NC(=O)[C@H](Cc2ccccc2)NC(=O)[C@@H](C(C)C)NC(=O)[C@@H]([C@H](C)CC)NC(=O)[C@H](NC(=O)[C@H](NC(=O)[C@H](CCCN)NC(=O)[C@H]2CCCN2C(=O)[C@H](NC(=O)[C@@H](NC(=O)[C@@H](NC(=O)[C@H](NC(=O)CCCO)C(C)C)[C@@H](C)O)C(C)C)C(C)C)[C@H](C)CC)[C@H](C)OC(=O)[C@H](C(C)C)NC1=O
DU-145
  Activity: 6.89 ×10⁻⁶ M
SK-MEL-28
  Activity: 6.89 ×10⁻⁶ M
A549
  Activity: 6.89 ×10⁻⁶ M
HT-29
  Activity: 6.89 ×10⁻⁶ M

## C/C=C1\NC(=O)[C@H](Cc2ccccc2)NC(=O)[C@@H](C(C)C)NC(=O)[C@@H]([C@H](C)CC)NC(=O)[C@H](NC(=O)[C@H](NC(=O)[C@H](CCCN)NC(=O)[C@H]2CCCN2C(=O)[C@H](NC(=O)[C@@H](NC(=O)[C@@H](NC(=O)[C@H](NC(=O)[C@H](NC(=O)C(C)C)[C@H](C)CC)C(C)C)[C@@H](C)O)C(C)C)C(C)C)[C@H](C)CC)[C@H](C)OC(=O)[C@H](C(C)C)NC1=O
DU-145
  Activity: 6.46 ×10⁻⁶ M
SK-MEL-28
  Activity: 6.46 ×10⁻⁶ M
A549
  Activity: 6.46 ×10⁻⁶ M
HT-29
  Activity: 6.46 ×10⁻⁶ M

## C/C=C1\NC(=O)[C@H](Cc2ccccc2)NC(=O)[C@@H](C(C)C)NC(=O)[C@@H]([C@H](C)CC)NC(=O)[C@H](NC(=O)[C@H](NC(=O)[C@H](NC(=O)[C@@H](NC(=O)[C@@H](NC(=O)[C@H](NC(=O)CCCC(C)C)C(C)C)[C@@H](C)O)C(C)C)C(C)C)[C@H](C)CC)[C@H](C)OC(=O)[C@H](C(C)C)NC1=O
A549
  LC50: 11300 nM
  TGI: 20800 nM
  GI50: 23000 nM
HT-29
  GI50: 9890 nM
  TGI: 61600 nM
  CC50: 30600 nM

## C/C=C1\NC(=O)[C@H](Cc2ccccc2)NC(=O)[C@@H](C(C)C)NC(=O)[C@@H]([C@H](C)CC)NC(=O)[C@H](NC(=O)[C@H](NC(=O)[C@H](CCCN)NC(=O)[C@H]2CCCN2C(=O)[C@H](NC(=O)[C@@H](NC(=O)[C@@H](NC(=O)[C@H](NC(=O)/C=C/C=C/C)C(C)C)[C@@H](C)O)C(C)C)C(C)C)[C@H](C)CC)[C@H](C)OC(=O)[C@H](C(C)C)NC1=O
DU-145
  Activity: 6.85 ×10⁻⁶ M
SK-MEL-28
  Activity: 6.85 ×10⁻⁶ M
A549
  Activity: 3.43 ×10⁻⁶ M
HT-29
  Activity: 6.85 ×10⁻⁷ M

## C/C=C1\NC(=O)[C@H](Cc2ccccc2)NC(=O)[C@@H](C(C)C)NC(=O)[C@@H]([C@H](C)CC)NC(=O)[C@H](NC(=O)[C@H](NC(=O)[C@H](CCCN)NC(=O)[C@H]2CCCN2C(=O)[C@H](NC(=O)[C@@H](NC(=O)[C@@H](NC(=O)[C@H](NC(=O)c2ccc3c(c2)OCO3)C(C)C)[C@@H](C)O)C(C)C)C(C)C)[C@H](C)CC)[C@H](C)OC(=O)[C@H](C(C)C)NC1=O
A549
  LC50: 1330 nM
  TGI: 1040 nM
  GI50: 640 nM
HT-29
  GI50: 413 nM
  TGI: 514 nM
  CC50: 409 nM

## C/C=C1\NC(=O)[C@H](Cc2ccccc2)NC(=O)[C@@H](C(C)C)NC(=O)[C@@H]([C@H](C)CC)NC(=O)[C@H](NC(=O)[C@H](NC(=O)[C@H](NC(=O)CCCC(C)C)C(C)C)[C@H](C)CC)[C@H](C)OC(=O)[C@H](C(C)C)NC1=O
A549
  LC50: 14800 nM
HT-29
  CC50: 40000 nM

## C/C=C1\NC(=O)[C@H](Cc2ccccc2)NC(=O)[C@@H](C(C)C)NC(=O)[C@@H]([C@H](C)CC)NC(=O)[C@H](NC(=O)[C@H](NC(=O)[C@H](CCCN)NC(=O)[C@H]2CCCN2C(=O)[C@H](NC(=O)[C@@H](NC(=O)[C@@H](NC(=O)[C@H](NC(=O)CCCOC(C)=O)C(C)C)[C@@H](C)O)C(C)C)C(C)C)[C@H](C)CC)[C@H](C)OC(=O)[C@H](C(C)C)NC1=O
DU-145
  Activity: 6.7 ×10⁻⁶ M
SK-MEL-28
  Activity: 6.7 ×10⁻⁶ M
A549
  Activity: 6.7 ×10⁻⁶ M
HT-29
  Activity: 6.7 ×10⁻⁶ M

## C/C=C1\NC(=O)[C@H](Cc2ccccc2)NC(=O)[C@@H](C(C)C)NC(=O)[C@@H]([C@H](C)CC)NC(=O)[C@H](NC(=O)[C@H](NC(=O)[C@H](CCCN)NC(=O)[C@H]2CCCN2C(=O)[C@H](NC(=O)[C@@H](NC(=O)[C@@H](NC(=O)[C@H](NC(=O)CCC(C)C)C(C)C)[C@@H](C)O)C(C)C)C(C)C)[C@H](C)CC)[C@H](C)OC(=O)[C@H](C(C)C)NC1=O
DU-145
  Activity: 3.42 ×10⁻⁷ M
SK-MEL-28
  Activity: 3.42 ×10⁻⁶ M
A549
  Activity: 3.42 ×10⁻⁷ M
HT-29
  Activity: 3.42 ×10⁻⁷ M

## C/C=C1\NC(=O)[C@H](Cc2ccccc2)NC(=O)[C@@H](C(C)C)NC(=O)[C@@H]([C@H](C)CC)NC(=O)[C@H](NC(=O)[C@H](NC(=O)[C@H](CCCN)NC(=O)[C@H]2CCCN2C(=O)[C@H](NC(=O)[C@@H](NC(=O)[C@@H](NC(=O)[C@H](NC(=O)CCCOC(=O)CCOC(C)=O)C(C)C)[C@@H](C)O)C(C)C)C(C)C)[C@H](C)CC)[C@H](C)OC(=O)[C@H](C(C)C)NC1=O
DU-145
  Activity: 6.33 ×10⁻⁷ M
SK-MEL-28
  Activity: 6.33 ×10⁻⁷ M
A549
  Activity: 6.33 ×10⁻⁷ M
HT-29
  Activity: 6.33 ×10⁻⁷ M

## C/C=C1\NC(=O)[C@H](Cc2ccccc2)NC(=O)[C@@H](C(C)C)NC(=O)[C@@H]([C@H](C)CC)NC(=O)[C@H](NC(=O)[C@H](NC(=O)[C@H](CCCN)NC(=O)[C@H]2CCCN2C(=O)[C@H](NC(=O)[C@@H](NC(=O)[C@@H](NC(=O)[C@H](NC(=O)c2ccc(C)cc2)C(C)C)[C@@H](C)O)C(C)C)C(C)C)[C@H](C)CC)[C@H](C)OC(=O)[C@H](C(C)C)NC1=O
[1]
  GI50: 447 nM
  CC50: 394 nM
[1]; read-out: GI50
  GI50: 479 nM
[2]
  GI50: 421 nM
  CC50: 422 nM
[2]; read-out: GI50
  GI50: 365 nM
[3]
  GI50: 950 nM
  TGI: 898 nM

## C/C=C1\NC(=O)[C@H](Cc2ccccc2)NC(=O)[C@@H](C(C)C)NC(=O)[C@@H]([C@H](C)CC)NC(=O)[C@H](NC(=O)[C@H](NC(=O)[C@H](CCCN)NC(=O)[C@H]2CCCN2C(=O)[C@H](NC(=O)[C@@H](NC(=O)[C@@H](NC(=O)[C@H](NC(=O)C(F)(F)F)C(C)C)[C@@H](C)O)C(C)C)C(C)C)[C@H](C)CC)[C@H](C)OC(=O)[C@H](C(C)C)NC1=O
DU-145
  Activity: 3.42 ×10⁻⁶ M
SK-MEL-28
  Activity: 6.84 ×10⁻⁶ M
A549
  Activity: 6.84 ×10⁻⁶ M
HT-29
  Activity: 3.42 ×10⁻⁶ M
